Source: ChEMBL document CHEMBL1121798, “Puromycin analogues. Effect of aryl-substituted puromycin analogues on the ribosomal peptidyltransferase reaction” (J Med Chem, 1981)
The source made the active and inactive calls. The rule behind the calls is not given here.

Columns and labels:
Escherichia coli [1] = assay: Vmax in the peptidyltransferase reaction; format: functional
Method in brief: (§1)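 E. coli ribosomes (washed, 2.78 A260 units) loaded with Ac[14C]Phe-tRNA (21 pmol) in 100 mM Tris-Cl pH 7.5, 100 mM NH4Cl, 15 mM Mg(OAc)2, 0.65 mM DTT, 1.2 mM GTP, FWR, poly(U), 28 °C for 8 min. Analogue then added as acceptor. Radiolabelled product counted and blank-corrected. Duplicates at five substrate concentrations. Km/Vmax from double-reciprocal plots by Wilkinson analysis.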

Escherichia coli [2] = assay: Michaelis constant (Km) in the peptidyltransferase reaction; format: functional; method in brief: as §1
Escherichia coli [3] = assay: Compound was evaluated for the substrate activity in the peptidyltransferase reaction of Escherichia coli ribosomes.
Escherichia coli [4] = assay: Michaelis constant (Km) in the peptidyltransferase reaction; Inactive; format: functional; method in brief: as §1

Question: How did the Vmax (Escherichia coli [1]) turn out when CN(C)c1ncnc2c1ncn2C1OC(CO)C(NC(=O)C(N)Cc2ccc(N)cc2)C1O (stereo unspecified) was run?
Answer: Its Vmax is 0.79 pmol/min.

Question: And the Km (Escherichia coli [2])?
Answer: The Km was 120 µM.

Question: And the Substrate efficiency (Escherichia coli [3])?
Answer: Its Substrate efficiency is 89%.

Question: What does the source list for COc1ccc(C[C@H](N)C(=O)N[C@H]2[C@@H](O)[C@H](n3cnc4c(N(C)C)ncnc43)O[C@@H]2CO)cc1?
Answer: Vmax (Escherichia coli [1]): 0.99 pmol/min; Km (Escherichia coli [2]): 134 µM; Substrate efficiency (Escherichia coli [3]): 100%

Question: CC(=O)Nc1ccc(CC(N)C(=O)NC2C(CO)OC(n3cnc4c(N(C)C)ncnc43)C2O)cc1 (stereo unspecified) was tested. Which Vmax (Escherichia coli [1]) did it give?
Answer: The Vmax was 0.45 pmol/min.

Question: And the Km (Escherichia coli [2])?
Answer: The Km was 256 µM.

Question: And the Substrate efficiency (Escherichia coli [3])?
Answer: The Substrate efficiency was 23.7%.

Question: CCCC(=O)Nc1ccc(CC(N)C(=O)NC2C(CO)OC(n3cnc4c(N(C)C)ncnc43)C2O)cc1 (stereo unspecified) was tested. Which Vmax (Escherichia coli [1]) did it give?
Answer: The Vmax was 0.53 pmol/min.

Question: And the Km (Escherichia coli [2])?
Answer: The Km was 367 µM.

Question: What about the Substrate efficiency (Escherichia coli [3]) of the same compound?
Answer: The Substrate efficiency was 19.5%.

Question: For CN(C)c1ncnc2c1ncn2C1OC(CO)C(NC(=O)C(N)Cc2ccc([N+](=O)[O-])cc2)C1O (stereo unspecified), which Vmax (Escherichia coli [1]) is on record?
Answer: Its Vmax is 0.39 pmol/min.

Question: What about the Km (Escherichia coli [2]) of the same compound?
Answer: The Km was 255 µM.

Question: And the Substrate efficiency (Escherichia coli [3])?
Answer: The Substrate efficiency was 20.7%.

Question: With CN(C)c1ncnc2c1ncn2C1OC(CO)C(NC(=O)C(N)Cc2ccc(NC(=O)CBr)cc2)C1O (stereo unspecified) as the compound, how does the Km (Escherichia coli [4]) read?
Answer: The Km was “inactive”.
